Experimental data published in ChEMBL document CHEMBL4190408 (J Med Chem, 2018).
≈ marks a conversion by molar mass, not a printed value. Calls of active or inactive are those of the source. The rule behind the calls is not given here.

Columns and labels:
physchem [1] = conditions: phosphate buffer, pH 7.4
[2] = Clearance in Balb/c mouse at 1 mg/kg, iv; type: ADME, organism-based; conditions: Balb/c, in vivo
Summary of the method: (§1)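 Intravenous PK in male Balb/C mice, n=3, at 1 mpk. Vehicle was 30% DMA or 15% NMP, depending on the compound.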

Salmonella typhimurium [3] = assay: Genotoxicity in Salmonella typhimurium TA98 up to 2000 uM after 2 days in presence or absence of liver S9 fraction by Ames test; type: toxicity, organism-based; conditions: salmonella enterica subsp. enterica serovar typhimurium, s9, 48 h
Summary of the method: (§2)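 Ames MPF format with Salmonella typhimurium TA98, TA100, TA1535, TA1537 and E. coli uvrA. Run with and without metabolic activation (S9), 2-day incubation, up to 2000 µM.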

[4] = Thermodynamic solubility of the compound in pH 7.4 solution after 90 mins by UVLC-MS analysis; type: physicochemical; conditions: pH 7.4 solution, pH 7.4; read-out: Therm_solubility
in vitro [5] = conditions: mouse, liver microsomes
in vitro [6] = conditions: human, liver microsomes
[7] = Half life in Balb/c mouse at 1 mg/kg, iv; type: ADME, organism-based; conditions: Balb/c, in vivo
Summary of the method: as §1

Escherichia coli = assay: Genotoxicity in Escherichia coli uvrA up to 2000 uM after 2 days in presence or absence of liver S9 fraction by Ames test; type: toxicity, organism-based; conditions: s9, 48 h
Summary of the method: as §2

Mus musculus [8] = assay: Unbound AUC in Balb/c mouse at 1 mg/kg, iv; type: ADME, organism-based; conditions: in vivo
Summary of the method: as §1

[9] = Apparent clearance in Balb/c mouse at 10 mg/kg, po after 1 hr; type: ADME, organism-based; conditions: in vivo
[10] = Oral bioavailability in Balb/c mouse at 10 mg/kg after 1 hr; type: ADME, organism-based; conditions: Balb/c, in vivo
Summary of the method: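 Male Balb/C mice, n=3. Oral dose of 10 mpk as a homogeneous suspension of crystalline solid in 0.1% Tween 80, 0.1% silicone antifoam, 1% methylcellulose (400 cps) in water. I.v. dose of 1 mpk in 30% DMA or 15% NMP, depending on the compound. Bioavailability was extrapolated from the i.v./p.o. experiments.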

[11] = Fraction unbound in mouse blood; type: ADME, tissue-based
Salmonella typhimurium [12] = assay: Genotoxicity in Salmonella typhimurium TA1535 up to 2000 uM after 2 days in presence or absence of liver S9 fraction by Ames test; type: toxicity, organism-based; conditions: salmonella enterica subsp. enterica serovar typhimurium, s9, 48 h
Summary of the method: as §2

Mus musculus [13] = assay: Inhibition of allograft rejection in Balb/c mouse heterotopic cardiac transplantation model using C57BL/6 as cardiac donor assessed as long-term graft survival rate by measuring cardiac allograft function by daily palpitation at 5 mg/kg, po qd for 28 days; type: functional, organism-based; conditions: in the assay text read “for 14 days” for “for 28 days”
Summary of the method: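 Heterotopic cardiac allografts from C57BL/6 donors into Balb/C recipients. Recipients received 5 mpk as a homogeneous suspension in 0.1% Tween 80, 0.1% silicone antifoam, 1% methylcellulose (400 cps), or vehicle alone, by oral gavage once daily. Survival was compared with vehicle; rejection was indicated when the graft stopped beating.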

physchem [14] = conditions: pH 7.4 solution
Mus musculus [15] = assay: Unbound AUC (infinity) in Balb/c mouse at 10 mg/kg, po after 1 hr; type: ADME, organism-based; conditions: in vivo
Salmonella typhimurium [16] = assay: Genotoxicity in Salmonella typhimurium TA1537 up to 2000 uM after 2 days in presence or absence of liver S9 fraction by Ames test; type: toxicity, organism-based; conditions: salmonella enterica subsp. enterica serovar typhimurium, s9, 48 h
Summary of the method: as §2

Mus musculus [17] = assay: Unbound Cmax in Balb/c mouse at 10 mg/kg, po after 1 hr; type: ADME, organism-based; conditions: in vivo
[18] = Volume of distribution at steady state in Balb/c mouse at 1 mg/kg, iv; type: ADME, organism-based; conditions: Balb/c, in vivo, read-out: Vdss
Summary of the method: as §1

Salmonella typhimurium [19] = assay: Genotoxicity in Salmonella typhimurium TA100 up to 2000 uM after 2 days in presence or absence of liver S9 fraction by Ames test; type: toxicity, organism-based; conditions: salmonella enterica subsp. enterica serovar typhimurium, s9, 48 h
Summary of the method: as §2

Salmonella typhimurium [20] = assay: Genotoxicity in Salmonella typhimurium TA98 up to 1000 uM after 2 days in presence or absence of liver S9 fraction by Ames test; type: toxicity, organism-based; conditions: salmonella enterica subsp. enterica serovar typhimurium, s9, 48 h
Summary of the method: (§3)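 MiniAMES (MPF format) with Salmonella typhimurium TA98, TA100 and TA1537, with and without S9 metabolic activation. 2-day incubation, top concentration 1000 µM.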

Salmonella typhimurium [21] = assay: Genotoxicity in Salmonella typhimurium TA100 up to 1000 uM after 2 days in presence or absence of liver S9 fraction by Ames test; type: toxicity, organism-based; conditions: salmonella enterica subsp. enterica serovar typhimurium, s9, 48 h
Summary of the method: as §3

Salmonella typhimurium [22] = assay: Genotoxicity in Salmonella typhimurium TA1537 up to 1000 uM after 2 days in presence or absence of liver S9 fraction by Ames test; type: toxicity, organism-based; conditions: salmonella enterica subsp. enterica serovar typhimurium, s9, 48 h
Summary of the method: as §3

COc1ccc(NC(=O)N2CCN(c3nc(N)nc4c3cnn4C)[C@@H](C)C2)c(C)c1
logD at 1.5 h (physchem [1]): 1.47
clearance [2]: 5 mL/min/kg
Activity (Salmonella typhimurium [3]): Non-Toxic
solubility thermodynamic at 1.5 h [4]: 110 µM (≈ 45.2 µg/mL)
microsomal CLint at 0.75 h, 3 µM (in vitro [5]): 6 µL/min/mg
microsomal CLint at 0.75 h, 3 µM (in vitro [6]): 4 µL/min/mg
half-life [7]: 1.4 h
Activity (Escherichia coli): Non-Toxic
fAUC (Mus musculus [8]): 0.684 µM·h
CL/F [9]: 5.3 mL/min/kg
bioavailability [10]: 100%
fraction unbound [11]: 0.09
Activity (Salmonella typhimurium [12]): Non-Toxic
Activity (Mus musculus [13]): Active
solubility kinetic at 1.5 h (physchem [14]): > 350 µM
fAUC (Mus musculus [15]): 6.941 µM·h
Activity (Salmonella typhimurium [16]): Non-Toxic
fCmax (Mus musculus [17]): 2113 nM
Vd [18]: 0.6 L/kg
Activity (Salmonella typhimurium [19]): Non-Toxic

COc1ccc(N)c(C)c1.Cl
Activity (Salmonella typhimurium [20]): Non-Toxic
Activity (Salmonella typhimurium [21]): Non-Toxic
Activity (Salmonella typhimurium [22]): Non-Toxic
